Activity calls are given as the source filed them. No cut-off for these calls is given here.
Key:
[1] = tested on: PBMC; experiment: Immunostimulatory activity against human PBMC assessed as IL1-beta production at 21 uM after 72 hrs; type: functional, cell-based
Outline: (§1)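 Unstimulated PBMCs and PHA-blasts from three donors, in three independent experiments, cultured with test compound at 20 μg/ml (21 or 22 μM). Supernatants collected after 72 h. The cytokine profile was read on a Bio-Plex 27-plex human cytokine bead immunoassay, using beads coupled to cytokine-specific monoclonal antibodies and run per the kit instructions.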

[2] = Cytotoxicity against human thymidine kinase-negative OST cells after 3 to 4 days; type: cell-based
[3] = tested on: PBMC; experiment: Immunostimulatory activity against human PBMC assessed as G-CSF production at 21 uM after 72 hrs; type: functional, cell-based
Outline: (§2)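 PBMCs and PHA blasts from three donors (three independent experiments) cultured with 21 μM compound; supernatants collected at 72 h; cytokines quantified with the Bio-Plex human 27-plex bead immunoassay.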

[4] = tested on: PBMC; experiment: Immunostimulatory activity against human PBMC assessed as FGF production at 21 uM after 72 hrs; type: functional, cell-based; outline: as §2
[5] = tested on: PBMC; experiment: Immunostimulatory activity against human PBMC assessed as IL-15 production at 22 uM after 72 hrs; type: functional, cell-based; outline: as §1
[6] = tested on: Human immunodeficiency virus 1; experiment: Ratio of EC90 to EC50 for R5 tropic HIV-1 clade A/E isolate ID12 infected in human PBMC; type: functional
[7] = tested on: PBMC; experiment: Immunostimulatory activity against human PBMC assessed as suppression of IL-2 production at 21 uM after 72 hrs; type: functional; outline: as §1
[8] = tested on: PBMC; experiment: Immunostimulatory activity against human PBMC assessed as TNF-alpha production at 21 uM after 72 hrs; type: functional, cell-based; outline: as §1
[9] = tested on: Human immunodeficiency virus 1; experiment: Binding affinity to HIV-1 3B gp120 after 6 mins by SPR analysis
[10] = tested on: PBMC; experiment: Immunostimulatory activity against human PBMC assessed as IL-15 production at 21 uM after 72 hrs; type: functional, cell-based; outline: as §1
[11] = Antiviral activity against SIV mac251 infected in human Raji cells expressing DC-SIGN gene assessed as prevention of syncytium formation between persistently […]-infected Raji cells and uninfected human C8166 cells after 60 mins by ELISA; type: functional, cell-based, Simian immunodeficiency virus - mac; details: Simian immunodeficiency virus, 251, Raji, 1 h
[12] = tested on: Human immunodeficiency virus 1; experiment: Antiviral activity against compound pretreated HIV-1 3B isolate 42 harboring gp120 mutant infected in human CEM cells assessed as inhibition of virus-induced cytopathicity after 3 to 4 days by microscopic analysis; type: functional, organism-based; details: Human immunodeficiency virus 1, 3B isolate 42, CCRF-CEM
Outline: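 CEM or C8166 cells at 5 × 10^5/ml infected with HIV-1 at 100 CCID50 per ml, then mixed 1:1 with compound dilutions and held at 37°C for 3–4 days. Giant cells were counted microscopically at ×100 against untreated infected cultures. EC50 is the concentration cutting syncytium formation by 50%.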

[13] = tested on: Human immunodeficiency virus 1; experiment: Antiviral activity against R5 tropic HIV-1 clade A isolate UG273 infected in human PBMC assessed as inhibition of viral replication […] by ELISA; type: functional, organism-based; details: Human immunodeficiency virus 1, clade A isolate UG273
Outline: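 PBMCs from healthy donors were stimulated with PHA (2 μg/ml) for 3 days, then seeded at 0.5 × 10^6 cells/well in RPMI 1640 with 10% FCS, IL-2 (25 U/ml) and compound. Virus was added at a final 250 pg p24/ml. Supernatant was taken at day 12 for p24 antigen ELISA.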

[14] = Cytotoxicity against mouse L1210 cells after 3 to 4 days; type: cell-based
[15] = tested on: Human immunodeficiency virus 1; experiment: Antiviral activity against R5 tropic HIV-1 Bal infected in human Raji cells expressing DC-SIGN gene assessed as inhibition of virus capture by Raji cells after 60 mins by ELISA; type: functional, organism-based; details: Human immunodeficiency virus 1, Bal, 1 h
[16] = tested on: Human immunodeficiency virus 1; experiment: Antiviral activity against X4 tropic HIV-1 3B infected in human Raji cells expressing DC-SIGN gene assessed as inhibition of virus capture by Raji cells after 60 mins by ELISA; type: functional, organism-based; details: Human immunodeficiency virus 1, 3B, 1 h
[17] = tested on: PBMC; experiment: Immunostimulatory activity against human PBMC assessed as IL-6 production at 22 uM after 72 hrs; type: functional, cell-based; outline: as §1
[18] = tested on: Human immunodeficiency virus 1; experiment: Antiviral activity against X4 tropic HIV-1 3B infected in human Raji cells expressing DC-SIGN gene assessed as prevention of syncytium formation between persistently HIV-1 3B-infected Raji cells and uninfected human C8166 cells after 36 to 42 hrs by microscopic analysis; type: functional, organism-based; details: Human immunodeficiency virus 1, 3B
Outline: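 Raji/DC-SIGN cells exposed 60 min to HIV-1 IIIB (2.2 × 10^6 pg/ml p24), washed by two centrifugations, then plated with compound dilutions and C8166 cells (10^7/ml, 50 μl); cocultures at 37°C scored microscopically for syncytia at ~36–48 h.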

[19] = tested on: Human immunodeficiency virus 1; experiment: Antiviral activity against HIV-1 3B infected in human MT4 cells assessed as inhibition of virus-induced cytopathicity after 7 days by trypan blue staining; type: functional, organism-based; details: Human immunodeficiency virus 1, 3B, MT4, 168 h
[20] = tested on: Human immunodeficiency virus 1; experiment: Antiviral activity against R5 tropic HIV-1 clade C isolate ETH2220 infected in human PBMC assessed as inhibition of viral replication after 12 days by ELISA; details: Human immunodeficiency virus 1, clade C isolate ETH2220, 12 days
[21] = tested on: PBMC; experiment: Immunostimulatory activity against human PBMC assessed as RANTES production at 21 uM after 72 hrs; type: functional, cell-based; outline: as §1
[22] = Cytotoxicity against human Caco2 cells after 3 to 4 days; type: cell-based; details: Caco-2 cells
Outline: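 Cells seeded at 20,000–75,000 per well with compound dilutions, incubated 3–4 days at 37°C, and counted on a Coulter particle counter; CC50 is the concentration inhibiting proliferation by 50%.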

[23] = tested on: Human immunodeficiency virus 1; experiment: Binding affinity to HIV-1 3B gp120 after 6 mins by SPR analysis at pH 4
[24] = tested on: Human immunodeficiency virus 1; experiment: Ratio of EC90 to EC50 for R5 tropic HIV-1 clade G isolate BCF-DIOUM infected in human PBMC; type: functional
Outline: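 PBMCs from healthy donors were PHA-stimulated (2 μg/ml, 3 days, 37°C), then seeded at 0.5 × 10^6 per well with compound dilutions in RPMI 1640 with 10% FCS and IL-2 (25 U/ml). Virus was added at 250 pg p24 or p27/ml final. On day 12, supernatant HIV-1 p24 or HIV-2 p27 was measured by ELISA, giving EC50 and EC90.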

[25] = tested on: PBMC; experiment: Immunostimulatory activity against human PBMC assessed as IL-1ra production at 21 uM after 72 hrs; type: functional, cell-based; outline: as §1
[26] = tested on: PBMC; experiment: Immunostimulatory activity against human PBMC assessed as GM-CSF production at 22 uM after 72 hrs; type: functional, cell-based
[27] = tested on: PBMC; experiment: Immunostimulatory activity against human PBMC assessed as suppression of IL-4 production at 22 uM after 72 hrs; type: functional; outline: as §1
[28] = tested on: Human immunodeficiency virus 1; experiment: Antiviral activity against HIV-1 3B infected in human HUT78 cells assessed as prevention of syncytium formation between persistently HIV-1 3B-infected HUT-78 cells and uninfected SupT1 cells compound preexposed at pH 4 after 3 to 4 days by ELISA; type: functional, organism-based; details: SUP-T1
[29] = tested on: PBMC; experiment: Immunostimulatory activity against human PBMC assessed as eotoxin production at 21 uM after 72 hrs; type: functional, cell-based
Outline: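 In three independent experiments, PBMCs and PHA-blasts from three donors were cultured with compound for 72 h. Supernatants were analysed with a bead-based 27-plex human cytokine immunoassay covering interleukins, chemokines, growth factors, IFN-γ and TNF-α.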

Compound	Activity [1]	CC50 [2]	Activity [3]	Activity [4]	Activity [5]	Ratio [6]	fold change (FC) [7]	Activity [8]	Activity [9]	Activity [10]	IC50 [11]	EC50 [12]	EC50 [13]	CC50 [14]	IC50 [15]	IC50 [16]	Activity [17]	EC50 [18]	EC50 [19]	EC50 [20]	other results
CN[C@@H]1[C@H](O[C@@H]2OC[C@@H](O)[C@H](O)[C@H]2O)[C@@H](O)[C@H](O[C@H]2c3cc(C)c(C(=O)N[C@H](C)C(=O)O)c(O)c3-c3c(cc4c(c3O)C(=O)c3cc(OC)cc(O)c3C4=O)[C@@H]2O)O[C@@H]1C [PRADIMICIN A]	inactive	> 50 µM	inactive	inactive	inactive	2	4	inactive	inactive	inactive	16 µM	> 50 µM	5.9 µM	> 50 µM	17 µM	3.5 µM	inactive	5.4 µM	5.2 µM	10 µM	Activity [21]: inactive; CC50 [22]: > 50 µM; Activity [23]: Active; Ratio [24]: 2; Activity [25]: inactive; Activity [26]: inactive; fold change (FC) [27]: 2; Activity [28]: Active; Activity [29]: inactive
CN[C@@H]1[C@H](O[C@@H]2O[C@H](CO)[C@@H](O)[C@H](OS(=O)(=O)O)[C@H]2O)[C@@H](O)[C@H](O[C@H]2c3cc(C)c(C(=O)N[C@H](C)C(=O)O)c(O)c3-c3c(cc4c(c3O)C(=O)c3cc(OC)cc(O)c3C4=O)[C@@H]2O)O[C@@H]1C [PRADIMICIN S]	inactive	> 230 µM	inactive	inactive	inactive	2	4	inactive	inactive	inactive	16 µM	> 50 µM	15 µM	> 230 µM	21 µM	11 µM	inactive	5.1 µM	5 µM	17 µM	Activity [21]: inactive; CC50 [22]: > 230 µM; Activity [23]: Active; Ratio [24]: 2; Activity [25]: inactive; Activity [26]: inactive; fold change (FC) [27]: 2; Activity [28]: Active; Activity [29]: inactive
